Results as given in ChEMBL document CHEMBL1126625, “7-Azetidinylquinolones as antibacterial agents. Synthesis and structure-activity relationships” (J Med Chem, 1993).
≈ marks a conversion by molar mass, not a printed value.

Experiments:
[1] = system: Staphylococcus epidermidis; experiment: pIn vitro minimum inhibitory concentration (MIC) that prevented growth of Staphylococcus epidermidis ATCC 155-1 (Se) after incubation at 37 degree C for 18 h; assay type: functional
Staphylococcus aureus [2] = experiment: Minimum inhibitory concentration (MIC) preventing growth of […]; assay type: functional
Klebsiella pneumoniae = experiment: Minimum inhibitory concentration (MIC)preventing growth of Klebsiella pneumoniae; assay type: functional
Enterococcus faecalis = experiment: Minimum inhibitory concentration (MIC) preventing growth of Streptococcus faecalis ATCC 10541; assay type: functional
Bacillus cereus = experiment: Minimum inhibitory concentration (MIC) preventing growth of Bacillus cereus; assay type: functional
Bacillus subtilis = experiment: Minimum inhibitory concentration (MIC) preventing growth of Bacillus subtilis; assay type: functional
Pseudomonas aeruginosa [3] = experiment: Minimum inhibitory concentration (MIC)preventing growth of Pseudomonas aeruginosa; assay type: functional
Morganella morganii = experiment: Minimum inhibitory concentration (MIC) preventing growth of Morganella morganii; assay type: functional
Proteus vulgaris = experiment: Minimum inhibitory concentration (MIC) preventing growth of Proteus vulgaris; assay type: functional
Enterobacter cloacae = experiment: Minimum inhibitory concentration (MIC)preventing growth of Enterobacter cloacae; assay type: functional
Escherichia coli [4] = experiment: Minimum inhibitory concentration (MIC)preventing growth of Escherichia coli; assay type: functional
Escherichia coli [5] = experiment: Efficacy on systemic infections after oral administration in mice was determined against Escherichia coli HM-42; assay type: functional
In short: (§1)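 Mouse protection test using 4 groups of 10 mice. Mice were infected intraperitoneally with a bacterial suspension slightly above LD100. A single oral dose was given immediately after infection, with four doses, one per group, chosen from in vitro activity. Survival was scored after one week, and ED50 (total mg/kg protecting 50% of mice) was interpolated from group survival rates.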

Pseudomonas aeruginosa [6] = experiment: Efficacy on systemic infections after oral administration in mice was determined against Pseudomonas aeruginosa HS-116; assay type: functional; in short: as §1
Staphylococcus aureus [7] = experiment: Efficacy on systemic infections after oral administration in mice was determined against […] HS-93; assay type: functional; in short: as §1
Mus musculus = experiment: Blood level after oral administration in mice (50 mg/kg) was determined by bioassay procedure and represent total activity present in the serum; assay type: ADME, organism-based; settings: in vivo
In short: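 Single oral dose of 50 mg/kg to mice. Blood taken from groups of six mice at 0.5, 1, 2 and 4 h after dosing. Serum levels measured by disk agar diffusion bioassay with Bacillus subtilis ATCC 6633 on Seed Agar, plates incubated 18 h at 37 °C, giving total activity in serum. AUC 0-4 h expressed as μg/mL […].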

[8] = system: Staphylococcus epidermidis; experiment: Minimum inhibitory concentration (MIC) preventing growth of Staphylococcus epidermidis; assay type: functional

Row | SMILES | MIC [1] [µg/mL] | MIC (Staphylococcus aureus [2]) [µg/mL] | MIC (Klebsiella pneumoniae) [µg/mL] | MIC (Enterococcus faecalis) [µg/mL] | MIC (Bacillus cereus) [µg/mL] | MIC (Bacillus subtilis) [µg/mL] | MIC (Pseudomonas aeruginosa [3]) [µg/mL] | MIC (Morganella morganii) [µg/mL] | MIC (Proteus vulgaris) [µg/mL] | MIC (Enterobacter cloacae) [µg/mL] | MIC (Escherichia coli [4]) [µg/mL] | AUC (Mus musculus) [ng·h/mL] | MIC [8] [µg/mL] | ED50 (Escherichia coli [5]) [mg/kg] | ED50 (Pseudomonas aeruginosa [6]) [mg/kg] | ED50 (Staphylococcus aureus [7]) [mg/kg]
1 | CC1COc2c(N3CC(C)(N)C3)c(F)cc3c(=O)c(C(=O)O)cn1c23 (stereo unspecified) | 0.25 (≈ 0.72 µM) | 0.5 (≈ 1.44 µM) | 0.015 (≈ 0.0432 µM) | 0.5 (≈ 1.44 µM) | 0.5 (≈ 1.44 µM) | 0.12 (≈ 0.345 µM) | 2 (≈ 5.76 µM) | 0.25 (≈ 0.72 µM) | 1 (≈ 2.88 µM) | 0.12 (≈ 0.345 µM) | 0.12 (≈ 0.345 µM) |  |  |  |  | 
2 | CC1(N)CN(c2nc3c(cc2F)c(=O)c(C(=O)O)cn3C2CC2)C1 |  | 0.25 (≈ 0.752 µM) | 0.03 (≈ 0.0903 µM) | 0.25 (≈ 0.752 µM) | 0.12 (≈ 0.361 µM) | 0.03 (≈ 0.0903 µM) | 0.5 (≈ 1.5 µM) | 0.06 (≈ 0.181 µM) | 0.12 (≈ 0.361 µM) | 0.03 (≈ 0.0903 µM) | 0.03 (≈ 0.0903 µM) | 31700 | 0.12 (≈ 0.361 µM) | 2.8 | 52 | 10.7
3 | NC1CN(c2c(F)cc3c(=O)c(C(=O)O)cn(-c4ccc(F)cc4F)c3c2Cl)C1 |  | 0.015 (≈ 0.0354 µM) | 0.015 (≈ 0.0354 µM) | 0.06 (≈ 0.142 µM) | 0.015 (≈ 0.0354 µM) | 0.015 (≈ 0.0354 µM) | 0.12 (≈ 0.283 µM) | 0.015 (≈ 0.0354 µM) | 0.015 (≈ 0.0354 µM) | 0.015 (≈ 0.0354 µM) | 0.015 (≈ 0.0354 µM) | 13000 | 0.015 (≈ 0.0354 µM) | 2.3 | 55 | 1.7
4 | CNC1CN(c2c(F)cc3c(=O)c(C(=O)O)cn(C4CC4)c3c2Cl)C1 |  | 0.06 (≈ 0.164 µM) | 0.12 (≈ 0.328 µM) | 0.25 (≈ 0.683 µM) | 0.12 (≈ 0.328 µM) | 0.015 (≈ 0.041 µM) | 0.25 (≈ 0.683 µM) | 0.015 (≈ 0.041 µM) | 0.015 (≈ 0.041 µM) | 0.015 (≈ 0.041 µM) | 0.015 (≈ 0.041 µM) | 4000 | 0.06 (≈ 0.164 µM) | 2 | 39 | 15.2
5 | CC1(N)CN(c2nc3c(cc2F)c(=O)c(C(=O)O)cn3C(C)(C)C)C1 |  | 0.12 (≈ 0.344 µM) | 0.015 (≈ 0.0431 µM) | 1 (≈ 2.87 µM) | 0.12 (≈ 0.344 µM) | 0.015 (≈ 0.0431 µM) | 2 (≈ 5.74 µM) | 0.12 (≈ 0.344 µM) | 0.25 (≈ 0.718 µM) | 0.12 (≈ 0.344 µM) | 0.06 (≈ 0.172 µM) | 11300 | 0.12 (≈ 0.344 µM) |  |  | 
6 | O=C(O)c1cn(C2CC2)c2cc(N3CCNCC3)c(F)cc2c1=O [CIPROFLOXACIN] |  | 0.25 (≈ 0.754 µM) | 0.03 (≈ 0.0905 µM) | 0.5 (≈ 1.51 µM) | 0.25 (≈ 0.754 µM) | 0.06 (≈ 0.181 µM) | 0.12 (≈ 0.362 µM) | 0.06 (≈ 0.181 µM) | 0.06 (≈ 0.181 µM) |  |  | 2300 | 0.5 (≈ 1.51 µM) | 3 | 70.3 | 45.1
7 | CC1(N)CN(c2c(F)cc3c(=O)c(C(=O)O)cn(-c4ccc(F)cc4F)c3c2Cl)C1 |  | 0.06 (≈ 0.137 µM) | 0.03 (≈ 0.0685 µM) | 0.25 (≈ 0.571 µM) | 0.06 (≈ 0.137 µM) | 0.03 (≈ 0.0685 µM) | 0.5 (≈ 1.14 µM) | 0.25 (≈ 0.571 µM) | 0.12 (≈ 0.274 µM) | 0.12 (≈ 0.274 µM) | 0.03 (≈ 0.0685 µM) | 23300 | 0.06 (≈ 0.137 µM) | 1.5 | 43 | 1.2

The remaining molecules from weak to strong by MIC (Staphylococcus aureus [2]), led by results:

Row | MIC [1] [µg/mL] | MIC (Staphylococcus aureus [2]) [µg/mL] | MIC (Klebsiella pneumoniae) [µg/mL] | MIC (Enterococcus faecalis) [µg/mL] | MIC (Bacillus cereus) [µg/mL] | MIC (Bacillus subtilis) [µg/mL] | MIC (Pseudomonas aeruginosa [3]) [µg/mL] | MIC (Morganella morganii) [µg/mL] | MIC (Proteus vulgaris) [µg/mL] | MIC (Enterobacter cloacae) [µg/mL] | MIC (Escherichia coli [4]) [µg/mL] | AUC (Mus musculus) [ng·h/mL] | MIC [8] [µg/mL] | SMILES | ED50 (Escherichia coli [5]) [mg/kg] | ED50 (Pseudomonas aeruginosa [6]) [mg/kg] | ED50 (Staphylococcus aureus [7]) [mg/kg]
8 |  | 0.25 (≈ 0.722 µM) | 0.03 (≈ 0.0866 µM) | 1 (≈ 2.89 µM) | 0.12 (≈ 0.346 µM) | 0.03 (≈ 0.0866 µM) | 1 (≈ 2.89 µM) | 0.06 (≈ 0.173 µM) | 0.25 (≈ 0.722 µM) | 0.06 (≈ 0.173 µM) | 0.03 (≈ 0.0866 µM) | 22900 | 0.25 (≈ 0.722 µM) | CNC1(C)CN(c2nc3c(cc2F)c(=O)c(C(=O)O)cn3C2CC2)C1 | 3 | 102 | 9.6
9 |  | 0.25 (≈ 0.647 µM) | 0.06 (≈ 0.155 µM) | 4 (≈ 10.4 µM) | 0.25 (≈ 0.647 µM) | 0.06 (≈ 0.155 µM) | 2 (≈ 5.18 µM) | 0.12 (≈ 0.311 µM) | 1 (≈ 2.59 µM) | 0.06 (≈ 0.155 µM) | 0.06 (≈ 0.155 µM) | 33000 | 0.25 (≈ 0.647 µM) | CC1(N)CN(c2nc3c(cc2F)c(=O)c(C(=O)O)cn3-c2ccc(F)cc2)C1 | 1.3 | 82.7 | 7.5
10 |  | 0.12 (≈ 0.341 µM) | 0.06 (≈ 0.171 µM) | 0.12 (≈ 0.341 µM) | 0.12 (≈ 0.341 µM) | 0.06 (≈ 0.171 µM) | 0.25 (≈ 0.711 µM) | 0.015 (≈ 0.0426 µM) | 0.015 (≈ 0.0426 µM) | 0.015 (≈ 0.0426 µM) | 0.015 (≈ 0.0426 µM) | 8500 | 0.12 (≈ 0.341 µM) | NC1CN(c2c(F)cc3c(=O)c(C(=O)O)cn(C4CC4)c3c2Cl)C1 | 1.1 | 34 | 7.2
11 |  | 0.12 (≈ 0.297 µM) | 0.06 (≈ 0.148 µM) | 0.5 (≈ 1.24 µM) | 0.12 (≈ 0.297 µM) | 0.06 (≈ 0.148 µM) | 1 (≈ 2.47 µM) | 0.25 (≈ 0.618 µM) | 0.5 (≈ 1.24 µM) | 0.12 (≈ 0.297 µM) | 0.12 (≈ 0.297 µM) | 46400 | 0.12 (≈ 0.297 µM) | CC1(N)CN(c2nc3c(cc2F)c(=O)c(C(=O)O)cn3-c2ccc(F)cc2F)C1 | 3.1 | 108 | 6.7
12 |  | 0.06 (≈ 0.164 µM) | 0.03 (≈ 0.082 µM) | 0.25 (≈ 0.683 µM) | 0.06 (≈ 0.164 µM) | 0.06 (≈ 0.164 µM) | 0.25 (≈ 0.683 µM) | 0.03 (≈ 0.082 µM) | 0.12 (≈ 0.328 µM) | 0.03 (≈ 0.082 µM) | 0.03 (≈ 0.082 µM) | 2800 | 0.06 (≈ 0.164 µM) | CC1(N)CN(c2c(F)cc3c(=O)c(C(=O)O)cn(C4CC4)c3c2Cl)C1 | 2 | 59.8 | 4.1
13 |  | 0.015 (≈ 0.0343 µM) | 0.12 (≈ 0.274 µM) | 0.12 (≈ 0.274 µM) | 0.06 (≈ 0.137 µM) | 0.015 (≈ 0.0343 µM) | 0.25 (≈ 0.571 µM) | 0.12 (≈ 0.274 µM) | 0.12 (≈ 0.274 µM) | 0.12 (≈ 0.274 µM) | 0.015 (≈ 0.0343 µM) | 15300 | 0.06 (≈ 0.137 µM) | CNC1CN(c2c(F)cc3c(=O)c(C(=O)O)cn(-c4ccc(F)cc4F)c3c2Cl)C1 | 1.3 | 30 | 1.3
